CHRM5 antagonist – blocks acetylcholine activation of human M5 receptor. P08912. CHO-hM5 cells, Fluo-8 calcium fluorescence, ACh EC80. inhibition, % at 3 µM. 360,000 tested, 0.59% active. AID 624040;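 active means inhibition above a per-plate cutoff, the mean of that plate's test compounds plus 3 SD, cut at about 27% in these data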;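 further: 0% = acetylcholine EC80 with DMSO and 100% = DMSO without agonist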
Target sequence (P08912 whole entry, looked up): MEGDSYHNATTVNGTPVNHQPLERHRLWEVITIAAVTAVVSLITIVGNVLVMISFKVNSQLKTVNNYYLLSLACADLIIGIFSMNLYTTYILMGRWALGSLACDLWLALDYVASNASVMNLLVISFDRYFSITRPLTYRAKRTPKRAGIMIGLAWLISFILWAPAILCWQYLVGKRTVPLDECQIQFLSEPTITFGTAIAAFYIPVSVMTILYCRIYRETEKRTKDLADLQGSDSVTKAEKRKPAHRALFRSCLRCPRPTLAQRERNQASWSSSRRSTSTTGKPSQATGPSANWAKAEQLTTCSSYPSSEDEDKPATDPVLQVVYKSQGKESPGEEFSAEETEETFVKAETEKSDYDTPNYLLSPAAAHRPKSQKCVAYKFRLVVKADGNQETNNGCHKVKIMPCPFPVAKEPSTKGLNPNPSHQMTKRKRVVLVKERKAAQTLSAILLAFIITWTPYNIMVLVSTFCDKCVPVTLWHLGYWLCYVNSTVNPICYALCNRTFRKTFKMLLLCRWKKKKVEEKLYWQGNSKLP
M1 PAM – positive allosteric modulators of human M1 muscarinic receptor. CHO-K1 hM1, Fluo-8 calcium fluorescence, ACh EC20; 0% = ACh EC20, 100% = maximal ACh. activation, % at 3 µM. 360,000 tested, 0.088% active. P11229. AID 588819; in the data active means activation above about 19%, passing the limit was not always enough
M1 antag – antagonists of human M1 muscarinic receptor; 360,000 tested, 1.3% active; CHO-K1 hM1, Fluo-8 calcium fluorescence, ACh EC80 antagonist; inhibition, % at 3 µM; AID 588852; P11229;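 active means percent inhibition above its own plate's cutoff, namely the mean of that plate's compound wells plus 3 SD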;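 further: peak over basal fluorescence ratio during 140 s after agonist addition; 0% = ACh EC80 plus DMSO and 100% = DMSO alone without agonist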
M5 ag – agonists of human muscarinic M5 receptor (CHRM5); CHO-K1 hM5 cells, Fluo-8 calcium fluorescence; 0% DMSO wells, 100% maximal acetylcholine response; activation, % at 3 µM; 360,000 tested, 0.19% active; AID 624037;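 active means activation above the run's mean over test compounds plus 3 SD, cut at about 23% in these data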;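 further: signal is peak over basal fluorescence ratio across the kinetic read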
CHRM5 PAM – positive allosteric modulators of human muscarinic M5 receptor. 360,000 tested, 0.3% active. activation, % at 3 µM. P08912. AID 624038. CHO-K1 hM5, Fluo-8 calcium, ACh EC20 PAM; 0% = ACh EC20, 100% = ACh EC100;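 active means activation above the run cutoff, the mean activation of all test compounds plus 3 SD, cut at about 18% in these data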
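system = human M5 receptor in CHO-K1 cells | compound = one concentration, 3 µM final (nominal) | schedule = Post-acetylcholine fluorescence recording 140 s | signal = Fluo-8 calcium dye fluorescence, kinetic read | benchmarks = low control EC20 acetylcholine (0%), high control EC100 acetylcholine (100%) | repeats = singlicate, one well per test compound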
CHRM1 agonist – activates human CHRM1 receptor; P11229; CHO-K1 hM1, Fluo-8 calcium fluorescence, agonist mode; 0% DMSO, 100% acetylcholine EC100; activation, % at 3 µM; 360,000 tested, 0.33% active; AID 588814;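 active means activation above the run's mean compound activation plus 3 SD, cut at about 16% in these data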;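 further: peak over basal fluorescence ratio within a 140 s kinetic read after compound addition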
* = called active by the depositor. Most compounds without a hit are left out; they make up all but 2.1% or so of the library.

SMILES	CHRM5 antagonist	M1 PAM	M1 antag	M5 ag	CHRM5 PAM	CHRM1 agonist
COC(=O)C1=C(c2ccc(F)cc2OCc2ccccc2)C[C@@H]2CC[C@H]1N2C(=O)N1CCC(C)CC1	15	-39	78*	-9	-35	-14
Nc1ccnn1C1CCNCC1	27*	5	-8	-3	-5	-7
CCOC(=O)C1(CCc2ccccc2)CCN(Cc2cccc3cnccc23)CC1	81*	-34	48*	-10	-20	-14
Oc1ccc(Cl)cc1	1	5	-39	1	-7	0
C[C@H]1C/C=C/[C@H]2[C@H](O)[C@H](C)[C@@](C)(O)[C@H]3[C@H](Cc4ccccc4)NC(=O)[C@]32[C@H](O)/C=C/[C@](C)(O)C1	2	14	-6	4	1	3
Clc1ccc(C(OCCN2CCCCC2)c2ccccc2)cc1 (stereo not given)	57*	-27	96*	-1	-18	-6
O=S(=O)(NC1CN2CCC1CC2)c1ccc(Cl)cc1 (stereo not given)	17	-19	25*	-7	-3	-12
CC[N+]12CCC(CC1)C(=C(c1ccccc1)c1ccccc1)C2	99*	-25	98*	-10	-19	-8
O=c1[nH]c(O)c(C=NC2CCCCC2)c(=O)[nH]1	7	26*	2	-2	-1	-2
CC(C)(C)c1ccc(CSc2cnn(C(C)(C)C)c(=O)c2Cl)cc1	28*	-6	27	12	-12	4
CCn1ccnc1CN1CCCC(C(=O)c2cccc(C(F)(F)F)c2)C1 (stereo not given)	1	-27	78*	-9	-11	-10
Clc1ccc2c(c1)C(OC1CN3CCC1CC3)c1ccccc1CS2 (stereo not given)	99*	-23	100*	-2	-18	-7
O=C(COC(=O)Cc1ccccc1)NCCNC(=O)COC(=O)Cc1ccccc1	1	4	-8	3	-1	-2
CSCCC(c1nnnn1Cc1ccccc1)N1CCC2(CC1)C(=O)NCN2c1ccccc1 (stereo not given)	-1	-1	-12	44*	0	-1
NNC(N)=O	-1	-22	2	-1	-4	16*
CCCC12CN3CC(CCC)(CN(C1)C3c1ccccn1)C2=O (stereo not given)	-4	2	-4	-2	-1	-6
OC12Oc3ccccc3C=C1N1CCC2CC1 (stereo not given)	-1	-12	15	-10	-8	-7
COc1cc(/C=N/n2cnnc2)ccc1OC(=O)N(C)C	-2	-13	19	3	4	-3
CN1CCC(n2nccc2N)CC1	4	2	-12	-1	2	-3
O=C(c1cccs1)c1cn(Cc2ccccc2Cl)c2ccccc12	-7	4	-1	-2	21*	-3
CN1C(=O)CCC2(C)C1=CCC1C2CCC2(C)C1CCC2(C)O (stereo not given)	-7	5	-20	4	18*	-2
CN(C)CCSC1c2ccccc2CSc2ccccc21 (stereo not given)	99*	-27	99*	-21	-32	-8
Clc1ccc(C2N3CCCN23)c(Cl)c1 (stereo not given)	0	11	-34	-3	10	-2
CC1(O)C[C@]2(C)N(O)C3CCCC[C@@H]3N2O1 (stereo not given in full)	2	5	0	0	1	-2
COc1cc(N2CCOCC2)ccc1C=C1C(=O)NC(=O)NC1=O	9	14	-7	-4	-1	-7
SMILES	CHRM5 antagonist	M1 PAM	M1 antag	M5 ag	CHRM5 PAM	CHRM1 agonist
O=C1NC(=O)C(C2CCOC2=O)N1 (stereo not given)	2	10	-16	-1	-2	-3
Oc1c(Cl)cc(Cl)cc1CN1CCN(Cc2ccccc2)CC1	5	-8	5	-3	-1	-12
CCC[N+]12CCC(CC1)C(C(O)(c1ccccc1)c1ccccc1)C2 (stereo not given)	28*	-24	60*	-18	-34	-9
CCOC(=O)C1(CCOc2ccccc2)CCN(C2Cc3ccccc3C2)CC1	32*	-22	46*	-7	-18	-5
COc1ccccc1CCNC1CCC(C(C)(C)C)CC1 (stereo not given)	12	-12	15	-2	-7	-3
Oc1ccc(C[C@H]2NCCc3cc(O)c(O)cc32)cc1O	3	9	-28	-3	5	-2
CCC(CC)NC1CCCCC1OC (stereo not given)	-3	1	-4	-1	5	-11
C(#CCN1CCCCC1)CN1CCCCC1	1	-9	11	1	-6	-11
O=C1NC(=O)N(Cc2ccc(F)cc2)C(=O)/C1=C\c1ccoc1	12	1	3	25*	-13	7
O=C(C1CC(c2ccc(Cl)c(Cl)c2)=NO1)N1CCC2(CC1)OCCO2 (stereo not given)	0	-9	3	1	-8	-9
CCCOC(=O)c1ccc(-[n+]2c(-c3ccccc3)cc(-c3ccccc3)cc2-c2ccccc2)cc1	31*	-27	45*	-8	-41	-8
O=C1CCCN1CC#CCN1CCCC1	95*	-15	87*	103*	-15	102*
COC(=O)C1=CO[C@H](C)[C@H]2CN3CC[C@@]4(C(=O)Nc5ccccc54)[C@@H]3C[C@H]12	5	1	-6	-2	-1	-2
CNc1cc(Cl)c2nonc2c1[N+](=O)[O-]	15	1	25*	-5	-7	-1
C[N+]12CCC(CC1)C(C(O)(c1ccccc1)c1cccs1)C2 (stereo not given)	94*	-23	99*	-7	-16	-8
C[C@]12CC[C@H](N)CC1=CCC1C2CC[C@@]2(C)C1CC[C@@H]2O (stereo not given in full)	-5	1	-5	5	6	-6
OC1(c2ccccc2F)CC2CCC(C1)N2CCN1CCOCC1 (stereo not given)	-1	5	-6	-5	-5	-6
CN(C)Cc1c[nH]c2ccc([N+](=O)[O-])cc12	9	6	-4	-5	9	-4

Compound activity (PubChem BioAssay)
